Assay [1] deals with Rattus norvegicus. In words: Tested for stimulation of intragastric pressure in rat on sc administration. It counts as functional. The gist of the method: (§1)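 Male Wistar rats (200-500 g) with chronic gastric fistula, fasted overnight and restrained in Bollman cages. Only animals with basal motility <4 mmHg mean amplitude were used. Pressure waves were recorded via the fistula through a transducer over four 10-min periods before and after sc dosing, and the mean motility index was derived from them. Usually four groups of 10 rats received graded doses or vehicle.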

A further assay concerns Mus musculus. Put plainly: Tested for anti-apomorphine climbing activity in mouse on sc administration.
Assay [2] relates to Rattus norvegicus. In words: Tested for stimulation of intragastric pressure in rat on sc administration; range 1-50 mg/kg. It counts as functional. The gist of the method:
as §1

The test system of assay [3] is Rattus norvegicus. Put plainly: Tested for stimulation of intragastric pressure in ra0t on sc administration; range 1-50 mg/kg.
The subject of assay [4] is Rattus norvegicus. In words: Tested for stimulation of intragastric pressure in rat on sc administration; range 1-10 mg/kg. It counts as functional. The gist of the method: as §1
The mark [5] stands for this setting: Rattus norvegicus, read-out: ED50.
[6] abbreviates: Mus musculus, sc, read-out: ED50.

This passage reports ED50 results from ChEMBL document CHEMBL1122869, “Substituted benzamides with conformationally restricted side chains. 1. Quinolizidine derivatives as selective gastric prokinetic agents” (1985).

Structures are written as SMILES. Some results are limits rather than exact numbers.

In the case of `CCN(CC)CCNC(=O)c1cc(Cl)c(N)cc1OC` [METOCLOPRAMIDE], the ED50 came to 1 mg/kg with Rattus norvegicus [1], 1 mg/kg in the assay on Rattus norvegicus [1] (setting [5]), 0.75 mg/kg with Mus musculus and 0.75 mg/kg in the assay on Mus musculus (setting [6]).

For the compound `COc1cc(N)c(Cl)cc1C(=O)NC1CCN2C(C)CCCC2C1` (stereo in doubt; 2f) [BRL-20627], the results for the ED50 in the assay on Rattus norvegicus [2] (setting [5]) and in the assay on Mus musculus were 1 mg/kg and greater than 50 mg/kg, respectively.

`COc1cc(N)c(Cl)cc1C(=O)NC1CCCN2CCCCC12` (stereo in doubt; 2b): the ED50 in the assay on Rattus norvegicus [2] (setting [5]) is greater than 50 mg/kg; with Mus musculus, 0.4 mg/kg.

In the assay with Rattus norvegicus [3], `COc1cc(N)c(Cl)cc1C(=O)NC1CCCN2CCCCC12` (configuration not stated) gave an ED50 of 1 mg/kg.

On to `COc1cc(N)c(Cl)cc1C(=O)NC1CCN2C(C)CCCC2C1` (stereo in doubt; form 1) [BRL-20627], for which the ED50 with Rattus norvegicus [1] (setting [5]) stood at 0.8 mg/kg; in the assay with Mus musculus (setting [6]), 25 mg/kg.

As to `COc1cc(N)c(Cl)cc1C(=O)NC1CCC2CCCCN2C1` (stereo in doubt; form 2), the ED50 in the assay with Rattus norvegicus [4] (setting [5]) amounted to 1 mg/kg; with Mus musculus (setting [6]) it was 10 mg/kg.

On to `COc1cc(N)c(Cl)cc1C(=O)NC1CCN2C(C)CCCC2C1` (stereo in doubt; form 2) [BRL-20627], for which the ED50 with Rattus norvegicus [1] was 0.8 mg/kg; in the assay on Mus musculus, 25 mg/kg.

For the compound `COc1cc(N)c(Cl)cc1C(=O)NC1CCC2CCCCN2C1` (stereo in doubt; form 1), the ED50 is 1 mg/kg with Rattus norvegicus [4] and 10 mg/kg with Mus musculus.

Take `COc1cc(N)c(Cl)cc1C(=O)NC1CCC2CCCCN2C1` (stereo in doubt; 2c): the values for the ED50 in the assay with Rattus norvegicus [2] (setting [5]) and with Mus musculus were 1 mg/kg and 12 mg/kg, respectively.

For `COc1cc(N)c(Cl)cc1C(=O)NC1CCN2CCCCC2C1` (stereo in doubt; 2e), the ED50 in the assay with Rattus norvegicus [1] is 4 mg/kg; in the assay with Mus musculus, 7 mg/kg.

On to `COc1cc(N)c(Cl)cc1C(=O)NC1CCC2CCCCN2C1` (configuration not stated), for which, in the assay on Rattus norvegicus [2], the ED50 turned out to be 1 mg/kg.

Turning to `COc1cc(N)c(Cl)cc1C(=O)NC1CCN2C(C)CCCC2C1` (configuration not stated) [BRL-20627], the ED50 in the assay on Rattus norvegicus [2] amounted to 1 mg/kg.

On to `COc1cc(N)c(Cl)cc1C(=O)NC1CCCN2CCCCC12` (stereo in doubt; 2a), for which the ED50 in the assay on Rattus norvegicus [2] was 1 mg/kg; in the assay with Mus musculus, greater than 50 mg/kg.

Take `COc1cc(N)c(Cl)cc1C(=O)NC1CCN2CCCCC2C1` (stereo in doubt; 2g): the values for the ED50 in the assay on Rattus norvegicus [1] and in the assay on Mus musculus were 0.8 mg/kg and 25 mg/kg, respectively.
